According to ChEMBL document CHEMBL5247591, “Single-digit nanomolar inhibitors lock the aromatase active site via a dualsteric targeting strategy” (Eur J Med Chem, 2022):
Calls of active or inactive are those of the source. No cut-off for these calls is given here.

Key:
Aromatase [1] = biological target: T1, Aromatase (Homo sapiens, UniProt P11511); test: Inhibition of recombinant human aromatase preincubated for 10 mins followed by substrate and beta-NADP+ addition and measured for 60 mins by fluorescence based assay
T1 sequence (P11511 whole entry): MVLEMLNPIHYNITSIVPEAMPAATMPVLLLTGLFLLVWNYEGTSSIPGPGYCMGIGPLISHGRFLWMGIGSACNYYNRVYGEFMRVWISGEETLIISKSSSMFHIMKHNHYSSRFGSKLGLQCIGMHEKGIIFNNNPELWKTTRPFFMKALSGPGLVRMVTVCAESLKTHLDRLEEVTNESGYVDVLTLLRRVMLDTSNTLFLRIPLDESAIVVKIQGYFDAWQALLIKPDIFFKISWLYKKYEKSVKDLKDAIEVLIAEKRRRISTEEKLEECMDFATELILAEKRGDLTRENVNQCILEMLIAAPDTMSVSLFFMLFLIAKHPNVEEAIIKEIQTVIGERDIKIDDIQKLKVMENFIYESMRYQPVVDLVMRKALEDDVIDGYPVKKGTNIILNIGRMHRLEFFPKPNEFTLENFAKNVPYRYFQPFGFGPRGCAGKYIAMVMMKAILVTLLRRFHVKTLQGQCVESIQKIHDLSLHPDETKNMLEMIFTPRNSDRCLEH
Method in brief: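 Recombinant human aromatase with NADPH-generating system in aromatase assay buffer. Compounds tested at 1000, 100, 10, 1 and 0.1 nM, DMSO final ≤0,25% (v/v). Preincubated 37°C for 10 min, then fluorogenic substrate/β-NADP+ added. Fluorescence read at 488/527 nm for 60 min.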

MCF7 = test: Antiproliferative activity against estrogen positive human MCF7 cells assessed as inhibition of cell growth upto 50 uM incubated for 72 hrs by cell counting analysis; assay type: functional, cell-based
Method in brief: (§1)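 Cells seeded in duplicate (50.000 cells/well for MCF-7 and MDA-MB-231, 90.000 cells/well for MCF-10A). 24 h later exposed 72 h to 50-0.1 μM compound, with or without 1 μM testosterone; medium and treatments replaced at 48 h. Cells harvested with trypsin and counted with a cell counter. Three experiments.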

MDA-MB-231 = test: Antiproliferative activity against estrogen negative human MDA-MB-231 cells assessed as inhibition of cell growth upto 50 uM incubated for 72 hrs by cell counting analysis; assay type: functional, cell-based; method in brief: as §1
MCF-10A = test: Cytotoxicity against human MCF-10A cells assessed as inhibition of cell growth upto 50 uM incubated for 72 hrs by cell counting analysis; assay type: toxicity, cell-based; method in brief: as §1
Aromatase [2] = biological target: T1, Aromatase; test: Inhibition of human placental microsome aromatase using androstenedione as substrate assessed as reduction in 3H2O formation preincubated for 5 mins in presence of NADPH followed by microsomal protein addition and measured after 3 hrs; assay type: microsomes, Placenta

| SMILES | IC50 (Aromatase [1]) [nM] | IC50 (Aromatase [2]) [nM] | inhibition (MCF7) | inhibition (MDA-MB-231) | Activity (MCF-10A) |
| --- | --- | --- | --- | --- | --- |
| C#CCOc1ccc(C(=O)c2ccc(Cn3ccnc3)cc2)cc1 | 210 |  | inactive | inactive | Non-Toxic |
| CCC#CCOc1ccc(C(=O)c2ccc(Cn3ccnc3)cc2)cc1 | 1420 |  | inactive | inactive | Non-Toxic |
| COc1ccc(C(=O)c2ccc(Cn3ccnc3)cc2)cc1 |  | 238 |  |  |  |
| CCCCCOc1ccc(C(=O)c2ccc(Cn3ccnc3)cc2)cc1 | 1300 |  | inactive | inactive | Non-Toxic |
| O=C(c1ccc(Cn2ccnc2)cc1)c1ccc(-c2ccccc2)cc1 |  | 2530 |  |  |  |
| CCCOc1ccc(C(=O)c2ccc(Cn3ccnc3)cc2)cc1 | 374 |  | inactive | inactive | Non-Toxic |
| O=C(c1ccc(O)cc1)c1ccc(Cn2ccnc2)cc1 |  | 1100 |  |  |  |
| CCCCCOc1ccc(C(=O)c2cccc(Cn3ccnc3)c2)cc1 | 42 |  | inactive | inactive | Non-Toxic |
| C#CCOc1ccc(C(=O)c2cccc(Cn3ccnc3)c2)cc1 | 650 |  | inactive | inactive | Non-Toxic |

Further compounds by falling IC50 (Aromatase [1]), results first:

| IC50 (Aromatase [1]) [nM] | IC50 (Aromatase [2]) [nM] | SMILES | inhibition (MCF7) | inhibition (MDA-MB-231) | Activity (MCF-10A) |
| --- | --- | --- | --- | --- | --- |
| 13 |  | COc1ccc(C(=O)c2cccc(Cn3ccnc3)c2)cc1 | inactive | inactive | Non-Toxic |
| 13 |  | O=C(c1ccc(O)cc1)c1cccc(Cn2ccnc2)c1 | inactive | inactive | Non-Toxic |
| 9 |  | CCC#CCOc1ccc(C(=O)c2cccc(Cn3ccnc3)c2)cc1 | inactive | inactive | Non-Toxic |
| 2 |  | CCCOc1ccc(C(=O)c2cccc(Cn3ccnc3)c2)cc1 | inactive | inactive | Non-Toxic |
